Experimental data from ChEMBL document CHEMBL1126265, “Novel 5-HT3 antagonists: indol-3-ylspiro(azabicycloalkane-3,5'(4'H)-oxazoles)” (J Med Chem, 1992).

How the values were obtained:
[1] = target: T1, Serotonin 3 (5-HT3) receptor (Rattus norvegicus, UniProt P35563+Q9JJ16); experiment: Displacement of [3H]Q-ICS-205-930 from 5-hydroxytryptamine 3 receptor recognition sites in rat brain membranes; format: cell membranes
T1 sequence (P35563 whole entry): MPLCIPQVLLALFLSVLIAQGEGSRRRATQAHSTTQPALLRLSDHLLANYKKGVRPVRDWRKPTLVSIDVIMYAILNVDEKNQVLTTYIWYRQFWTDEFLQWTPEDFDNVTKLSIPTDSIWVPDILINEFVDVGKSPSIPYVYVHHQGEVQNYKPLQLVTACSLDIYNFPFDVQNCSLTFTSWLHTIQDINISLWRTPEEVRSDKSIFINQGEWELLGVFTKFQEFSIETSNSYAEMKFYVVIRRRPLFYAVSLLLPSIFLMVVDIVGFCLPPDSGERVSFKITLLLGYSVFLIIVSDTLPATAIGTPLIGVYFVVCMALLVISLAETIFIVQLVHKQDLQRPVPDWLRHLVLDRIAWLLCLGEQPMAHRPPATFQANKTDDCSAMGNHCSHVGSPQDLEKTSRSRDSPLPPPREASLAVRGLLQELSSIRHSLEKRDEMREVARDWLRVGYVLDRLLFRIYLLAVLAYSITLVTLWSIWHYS
T1 sequence (Q9JJ16 whole entry): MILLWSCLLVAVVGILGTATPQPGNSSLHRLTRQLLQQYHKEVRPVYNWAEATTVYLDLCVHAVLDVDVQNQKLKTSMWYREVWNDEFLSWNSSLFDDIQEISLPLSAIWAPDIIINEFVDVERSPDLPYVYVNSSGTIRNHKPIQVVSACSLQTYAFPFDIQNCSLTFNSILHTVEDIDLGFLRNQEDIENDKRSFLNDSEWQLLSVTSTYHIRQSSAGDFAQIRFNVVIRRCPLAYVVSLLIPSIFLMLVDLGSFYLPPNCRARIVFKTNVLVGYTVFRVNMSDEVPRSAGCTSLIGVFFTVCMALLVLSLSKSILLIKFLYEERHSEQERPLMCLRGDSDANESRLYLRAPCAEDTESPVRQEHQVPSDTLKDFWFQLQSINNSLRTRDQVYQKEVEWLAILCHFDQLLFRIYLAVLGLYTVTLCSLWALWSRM
Summary of the method: (§1)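 Value reported as mean ± SEM where n ≥ 3 independent determinations; where no SEM is given, mean of two independent determinations, individual values typically within ±10% of the mean.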

[2] = target: T1, Serotonin 3 (5-HT3) receptor; experiment: Compound was evaluated for the displacement of [3H]Q-ICS-205-930 from 5-HT3 recognition sites in rat brain membranes; format: cell membranes; summary of the method: as §1

With c1ccc2c(C3=NCC4(CN5CCC4CC5)O3)csc2c1 (stereo not given) as the compound, how does the IC50 [1] read?
The IC50 was 26.9 nM.

For c1ccc2c(c1)c(C1=NCC3(CN4CCC3CC4)O1)cn2CC1CC1 (stereo not given), which IC50 [1] is on record?
Its IC50 is 13.2 nM.

How did the IC50 [1] turn out when Cn1cc(C2=NC[C@]3(CN4CCC3CC4)O2)c2ccccc21 was run?
Its IC50 is 2.88 nM.

How did the IC50 [1] turn out when c1ccc2c(C3=NCC4(CN5CCC4CC5)O3)c[nH]c2c1 (stereo not given) was run?
Its IC50 is 4.79 nM.

Cn1cc(C2=NC[C@]3(C[N@@]4CC[C@@H]3C4)O2)c2ccccc21 was tested. Which IC50 [1] did it give?
Its IC50 is 3.09 nM.

Which IC50 [1] does the source give for CC(=O)c1c(C2=NCC3(CN4CCC3CC4)O2)c2ccccc2n1C (stereo not given) here?
Its IC50 is 6.46 nM.

Which IC50 [1] does the source give for Cn1cc(C2=NCC3(CN4CCC3CC4)O2)c2cc(N)ccc21 (stereo not given) here?
Its IC50 is 575 nM.

With CN1CCC2(CC1)CN=C(c1cn(C)c3ccccc13)O2 as the compound, how does the IC50 [1] read?
Its IC50 is 158 nM.

For Cn1cc(C2=NCC3(CN4CCC3CC4)O2)c2ccccc21 (stereo not given), which IC50 [1] is on record?
The IC50 was 3.16 nM.

Which IC50 [1] does the source give for Cn1cc(C2=NC[C@@]3(CN4CCC3CC4)O2)c2ccccc21 here?
The IC50 was 2.57 nM.

Cc1cccc2c(C3=NCC4(CN5CCC4CC5)O3)cn(C)c12 (stereo not given) was tested. Which IC50 [1] did it give?
Its IC50 is 8.91 nM.

With Cn1cc(C2=NCC3(CN4CCC3CC4)O2)c2cc(F)ccc21 (stereo not given) as the compound, how does the IC50 [1] read?
Its IC50 is 14.8 nM.

Which IC50 [1] does the source give for COc1cccc(C2=NCC3(CN4CCC3CC4)O2)c1 (stereo not given) here?
The IC50 was 407 nM.

Which IC50 [1] does the source give for Cn1c(I)c(C2=NCC3(CN4CCC3CC4)O2)c2ccccc21 (stereo not given) here?
The IC50 was 26.9 nM.

Cn1cc(C2=NCC3(CCN4CCCC3C4)O2)c2ccccc21 (stereo not given) was tested. Which IC50 [1] did it give?
Its IC50 is 1.12 nM.

C=CCn1cc(C2=NCC3(CN4CCC3CC4)O2)c2ccccc21 (stereo not given) was tested. Which IC50 [1] did it give?
Its IC50 is 7.94 nM.

How did the IC50 [1] turn out when Cn1cc(C2=NCC3(CC4CCC(C3)[N+]4(C)C)O2)c2ccccc21 (stereo in doubt; 22e) was run?
The IC50 was 3.31 nM.

With CN1C2CCC1CC1(CN=C(c3cn(C)c4ccccc34)O1)C2 (stereo in doubt; 22b) as the compound, how does the IC50 [1] read?
The IC50 was 4.57 nM.

Cn1cc(C2=NCC3(CC4CCC(C3)[N+]4(C)C)O2)c2ccccc21 (stereo in doubt; 22c) was tested. Which IC50 [1] did it give?
The IC50 was 5.01 nM.

Which IC50 [1] does the source give for Cn1cc(C2=NCC3(C[N+]4([O-])CCC3CC4)O2)c2ccccc21 (stereo not given) here?
The IC50 was 2630 nM.

c1ccc2c(C3=NCC4(CN5CCC4CC5)O3)[nH]nc2c1 (stereo not given) was tested. Which IC50 [1] did it give?
The IC50 was 26.3 nM.

Cc1ccc2c(c1)c(C1=NCC3(CN4CCC3CC4)O1)cn2C (stereo not given) was tested. Which IC50 [1] did it give?
Its IC50 is 132 nM.

For Cn1cc(C2=NC[C@@]3(C[N@@]4CC[C@@H]3C4)O2)c2ccccc21, which IC50 [1] is on record?
Its IC50 is 3.47 nM.

How did the IC50 [1] turn out when CN1C2CCC1CC1(CN=C(c3cn(C)c4ccccc34)O1)C2 (stereo in doubt; 22d) was run?
Its IC50 is 6.31 nM.

For CN1[C@@H]2CC[C@H]1C[C@@H](OC(=O)c1c[nH]c3ccccc13)C2 [TROPISETRON], which IC50 [2] is on record?
Its IC50 is 1.26 nM.

How did the IC50 [1] turn out when Cn1cc(C2=NCC3(C[N+]4(C)CCC3CC4)O2)c2ccccc21 (single isomer, unassigned; 22o) was run?
Its IC50 is 10.2 nM.

Cn1cc(C2=NCC3(CC4CCC(C3)N4Cc3ccccc3)O2)c2ccccc21 (stereo not given) was tested. Which IC50 [1] did it give?
Its IC50 is 174 nM.

With Cn1cc(C2=NCC3(C[N+]4(C)CCC3CC4)O2)c2ccccc21 (single isomer, unassigned; 22n) as the compound, how does the IC50 [1] read?
Its IC50 is 42.7 nM.

With Cn1c([Si](C)(C)C)c(C2=NCC3(CN4CCC3CC4)O2)c2ccccc21 (stereo not given) as the compound, how does the IC50 [2] read?
The IC50 was 155 nM.

Which IC50 [1] does the source give for C#CCn1cc(C2=NCC3(CN4CCC3CC4)O2)c2ccccc21 (stereo not given) here?
The IC50 was 6.17 nM.

How did the IC50 [1] turn out when Cn1cc(C2=NCC3(CN4CCC3CC4)O2)c2cc(O)ccc21 (stereo not given) was run?
The IC50 was 195 nM.

For Cn1cc(C2=NCC3(CC4CCC(C3)N4)O2)c2ccccc21 (stereo not given), which IC50 [1] is on record?
Its IC50 is 11.2 nM.

Cn1cc(C2=NCC3(CN4CCC3CC4)O2)c2cc([N+](=O)[O-])ccc21 (stereo not given) was tested. Which IC50 [1] did it give?
Its IC50 is 229 nM.

CCn1cc(C2=NCC3(CN4CCC3CC4)O2)c2ccccc21 (stereo not given) was tested. Which IC50 [1] did it give?
The IC50 was 13.5 nM.

With COc1ccc2c(c1)c(C1=NCC3(CN4CCC3CC4)O1)cn2C (stereo not given) as the compound, how does the IC50 [1] read?
The IC50 was 263 nM.
